For series [1], the system named is Trypanosoma brucei rhodesiense. Put plainly: Trypanocidal activity against Trypanosoma brucei rhodesiense STI B900 assessed as reduction in parasite viability. It is filed as functional, organism-based.
Series [2] concerns the target T1, cathepsin B (Rattus norvegicus, UniProt P00787). Put plainly: Inhibition of rat cathepsin B at 100 uM using Z-FR-AMC as substrate preincubated for 5 mins followed by substrate addition and measured after 15 mins by microplate reader based assay relative to control. Conditions: probe Z-FR-AMC.
Series [3] deals with Cruzipain (Trypanosoma cruzi) (UniProt P25779). Put plainly: Inhibition of recombinant Trypanosoma cruzi cruzain at 100 uM preincubated with BSA for 5 mins followed by incubation with enzyme for 5 mins followed by substrate addition relative to control. Conditions: time 10.0 min. Put shortly: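 For BSA sensitivity, compound was held 5 min with BSA (2 mg/mL in 0.001% Triton X-100), then 5 min with 1 nM cruzain, before substrate was added and activity monitored. Parallel runs omitted BSA under otherwise identical conditions.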
Chain of Cruzipain (Trypanosoma cruzi) (P25779 123-467 limits assumed): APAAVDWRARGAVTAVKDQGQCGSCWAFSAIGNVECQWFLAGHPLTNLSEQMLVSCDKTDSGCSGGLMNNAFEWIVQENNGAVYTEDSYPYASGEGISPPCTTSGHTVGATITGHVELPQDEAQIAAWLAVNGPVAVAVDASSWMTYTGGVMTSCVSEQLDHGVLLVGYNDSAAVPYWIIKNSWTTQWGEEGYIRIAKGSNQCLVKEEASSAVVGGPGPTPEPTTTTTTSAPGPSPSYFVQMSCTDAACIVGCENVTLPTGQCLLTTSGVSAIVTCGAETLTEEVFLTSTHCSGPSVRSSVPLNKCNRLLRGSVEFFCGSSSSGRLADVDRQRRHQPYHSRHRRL

The target in the next series is Cruzipain (Trypanosoma cruzi, UniProt P25779). The experiment in a line: Inhibition of recombinant Trypanosoma cruzi cruzain using Z-FR-AMC as substrate and measured at 12 sec interval for 5 mins without preincubation by fluorimetric analysis. The method, boiled down: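 Cruzain (recombinant, 1 nM) in 0.1 M sodium acetate pH 5.5 with 0.01% Triton X-100 and 1 mM β-mercaptoethanol; Z-FR-AMC 2.5 µM, read at 340/440 nm every 12 s for 5 min, with or without 10 min enzyme–compound pre-incubation. […] For mechanism and Ki, 0.3–20.0 µM substrate and five inhibitor levels were used, with Lineweaver-Burk plots.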
Chain of Cruzipain (P25779 whole entry): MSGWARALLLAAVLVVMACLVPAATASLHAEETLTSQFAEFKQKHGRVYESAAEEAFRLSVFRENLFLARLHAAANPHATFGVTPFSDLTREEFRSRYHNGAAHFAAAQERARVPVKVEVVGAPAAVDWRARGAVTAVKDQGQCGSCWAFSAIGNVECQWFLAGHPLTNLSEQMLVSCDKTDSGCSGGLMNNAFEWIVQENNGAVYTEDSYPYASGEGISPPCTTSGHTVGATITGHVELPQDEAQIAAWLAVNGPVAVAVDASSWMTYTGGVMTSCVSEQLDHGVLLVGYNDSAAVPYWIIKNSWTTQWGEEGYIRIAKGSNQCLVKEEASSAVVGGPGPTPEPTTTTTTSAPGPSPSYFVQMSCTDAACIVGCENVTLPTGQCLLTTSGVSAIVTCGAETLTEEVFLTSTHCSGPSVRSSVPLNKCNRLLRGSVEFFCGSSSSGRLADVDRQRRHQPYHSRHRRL

The target of series [4] is Cruzipain (Trypanosoma cruzi) (UniProt P25779). Put plainly: Inhibition of recombinant Trypanosoma cruzi cruzain at 10 uM using Z-FR-AMC as substrate and measured at 12 sec interval for 5 mins without preincubation by fluorimetric analysis relative to control. The method, boiled down: (§1)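 Recombinant rhodesain or cruzain (1 nM) in 0.1 M sodium acetate pH 5.5, 0.01% Triton X-100, 1 mM β-mercaptoethanol. Compound at a single concentration, either without or after 10 min enzyme pre-incubation. Z-FR-AMC 2.5 µM, read at 340/440 nm every 12 s for 5 min. Inhibition is relative to DMSO, with E-64 as positive control. Done in duplicate (primary screen) or triplicate.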

The target in series [5] is Rhodesain (Trypanosoma brucei rhodesiense) (UniProt Q95PM0). The experiment in a line: Inhibition of recombinant Trypanosoma brucei rhodesain expressed in Pichia pastoris at 300 uM using Z-FR-AMC as substrate preincubated for 10 mins followed by substrate addition and measured at 12 sec interval for 5 mins by fluorimetric analysis relative to control. Conditions: time 15.0 min. The method, boiled down:
(§2)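 Run with no pre-incubation or with 10 min enzyme-compound pre-incubation. Fluorescence read at 340/440 nm. Concentration was set by solubility under assay conditions. Inhibition is against DMSO, with E-64 as positive control; triplicate.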

The target of a further series is cathepsin S (Homo sapiens, UniProt P25774). The experiment in a line: Inhibition of recombinant human cathepsin S expressed in Escherichia coli at 100 uM using Z-VVR-AMC as substrate preincubated for 10 mins followed by substrate addition and measured after 15 mins by microplate reader based assay relative to control. Conditions: probe Z-VVR-AMC, in the assay text read “preincubated for 5 mins” for “preincubated for 10 mins”, time 20 min. The method, boiled down: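 Run with or without 5 min compound–enzyme pre-incubation. AMC fluorescence at 380/460 nm over 15 min. Inhibition relative to DMSO (2% final); E64 1 µM as positive control. Two independent experiments, each in triplicate.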
Chain of cathepsin S (P25774 whole entry): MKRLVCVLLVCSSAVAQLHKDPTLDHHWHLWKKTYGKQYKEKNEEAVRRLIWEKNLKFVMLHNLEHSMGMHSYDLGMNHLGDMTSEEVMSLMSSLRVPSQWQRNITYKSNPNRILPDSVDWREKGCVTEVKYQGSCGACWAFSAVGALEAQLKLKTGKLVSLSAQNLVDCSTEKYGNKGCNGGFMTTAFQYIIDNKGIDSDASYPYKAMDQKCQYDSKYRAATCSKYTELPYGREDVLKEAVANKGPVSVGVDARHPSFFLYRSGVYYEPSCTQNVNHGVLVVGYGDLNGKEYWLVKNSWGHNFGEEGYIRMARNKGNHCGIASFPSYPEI

Series [6] concerns the target Cruzipain (Trypanosoma cruzi) (UniProt P25779). The experiment in a line: Inhibition of recombinant Trypanosoma cruzi cruzain at 100 uM preincubated for 10 mins in presence of 0.01% Triton X-100 relative to control. The method, boiled down:
(§3)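 To test detergent sensitivity, cruzain was pre-incubated 10 min at room temperature with compound with no Triton X-100, 0.01% or 0.1% Triton X-100. Cleavage of Z-FR-AMC was then followed at pH 5.5 in acetate buffer. Percent inhibition was compared across detergent levels.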

Series [7] has the same target. The experiment in a line: Inhibition of recombinant Trypanosoma cruzi cruzain at 10 uM using Z-FR-AMC as substrate preincubated for 10 mins followed by substrate addition and measured at 12 sec interval for 5 mins by fluorimetric analysis relative to control. Conditions: time 15.0 min. The method, boiled down:
as §1

Series [8] shares this target. Put plainly: Inhibition of recombinant Trypanosoma cruzi cruzain at 100 uM preincubated for 10 mins in absence of Triton X-100 relative to control. Put shortly:
as §3

Series [9] addresses Rhodesain (Trypanosoma brucei rhodesiense) (UniProt Q95PM0). The experiment in a line: Inhibition of recombinant Trypanosoma brucei rhodesain expressed in Pichia pastoris at 300 uM using Z-FR-AMC as substrate and measured at 12 sec interval for 5 mins without preincubation by fluorimetric analysis relative to control. Put shortly: as §2
Series [10] has the same target. Put plainly: Inhibition of recombinant Trypanosoma brucei rhodesain expressed in Pichia pastoris at 10 uM using Z-FR-AMC as substrate and measured at 12 sec interval for 5 mins without preincubation by fluorimetric analysis relative to control. The method, boiled down:
as §1

In series [11] the target is Cruzipain (Trypanosoma cruzi) (UniProt P25779). Put plainly: Inhibition of recombinant Trypanosoma cruzi cruzain at 300 uM using Z-FR-AMC as substrate and measured at 12 sec interval for 5 mins without preincubation by fluorimetric analysis relative to control. The method, boiled down:
as §1

The target is the same in series [12]. The experiment in a line: Inhibition of recombinant Trypanosoma cruzi cruzain at 300 uM using Z-FR-AMC as substrate preincubated for 10 mins followed by substrate addition and measured at 12 sec interval for 5 mins by fluorimetric analysis relative to control. Conditions: time 15.0 min. The method, boiled down: as §1
For series [13] the target is unchanged. Put plainly: Inhibition of recombinant Trypanosoma cruzi cruzain at 5 uM using Z-FR-AMC as substrate and measured at 12 sec interval for 5 mins without preincubation by fluorimetric analysis relative to control. Put shortly:
(§4)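 Recombinant rhodesain or cruzain (1 nM) in 0.1 M sodium acetate pH 5.5, 0.01% Triton X-100, 1 mM β-mercaptoethanol. Compound at a single concentration, either without or after 10 min enzyme pre-incubation. Inhibition is relative to DMSO, with E-64 as positive control. Done in duplicate (primary screen) or triplicate.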

Series [14] has as its target Rhodesain (Trypanosoma brucei rhodesiense) (UniProt Q95PM0). The experiment in a line: Inhibition of recombinant Trypanosoma brucei rhodesain expressed in Pichia pastoris at 10 uM using Z-FR-AMC as substrate preincubated for 10 mins followed by substrate addition and measured at 12 sec interval for 5 mins by fluorimetric analysis relative to control. Conditions: time 15.0 min. Put shortly: as §1

Series [15] shares this target. The experiment in a line: Inhibition of recombinant Trypanosoma brucei rhodesain expressed in Pichia pastoris at 5 uM using Z-FR-AMC as substrate preincubated for 10 mins followed by substrate addition and measured at 12 sec interval for 5 mins by fluorimetric analysis relative to control. Conditions: time 15.0 min. The method, boiled down: as §4
Series [16] has as its target T1, cathepsin B. The experiment in a line: Inhibition of rat cathepsin B at 100 uM using Z-FR-AMC as substrate measured after 15 mins without preincubation by microplate reader based assay relative to control. Conditions: probe Z-FR-AMC. The method, boiled down:
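Rat cathepsin B (20 nM) at 25°C in 100 mM sodium phosphate, 100 mM NaCl, 1 mM EDTA, 1 mM DTT, 0.01% CHAPS. Compound pre-incubated 0 or 5 min with enzyme; Z-FR-AMC 50 µM, ex 380/em 440 nm, monitored 15 min. Inhibition is versus 2% DMSO, with 1 µM E64 control. Two independent experiments in triplicate.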

For series [17], the target named is Rhodesain (Trypanosoma brucei rhodesiense) (UniProt Q95PM0). The experiment in a line: Inhibition of recombinant Trypanosoma brucei rhodesain expressed in Pichia pastoris at 5 uM using Z-FR-AMC as substrate and measured at 12 sec interval for 5 mins without preincubation by fluorimetric analysis relative to control. Put shortly:
as §4

The structures appear in SMILES notation.

T1 sequence (P00787 whole entry): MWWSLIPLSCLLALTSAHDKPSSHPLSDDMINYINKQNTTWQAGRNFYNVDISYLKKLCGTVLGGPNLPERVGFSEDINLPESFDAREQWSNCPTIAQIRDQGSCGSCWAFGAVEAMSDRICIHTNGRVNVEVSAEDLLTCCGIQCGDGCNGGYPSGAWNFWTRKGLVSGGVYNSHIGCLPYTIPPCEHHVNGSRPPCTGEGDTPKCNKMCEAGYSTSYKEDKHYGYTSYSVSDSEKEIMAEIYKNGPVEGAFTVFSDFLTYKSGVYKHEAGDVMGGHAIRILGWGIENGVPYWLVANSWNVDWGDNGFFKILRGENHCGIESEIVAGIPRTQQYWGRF
Chain of Rhodesain (Trypanosoma brucei rhodesiense) (Q95PM0 1-450): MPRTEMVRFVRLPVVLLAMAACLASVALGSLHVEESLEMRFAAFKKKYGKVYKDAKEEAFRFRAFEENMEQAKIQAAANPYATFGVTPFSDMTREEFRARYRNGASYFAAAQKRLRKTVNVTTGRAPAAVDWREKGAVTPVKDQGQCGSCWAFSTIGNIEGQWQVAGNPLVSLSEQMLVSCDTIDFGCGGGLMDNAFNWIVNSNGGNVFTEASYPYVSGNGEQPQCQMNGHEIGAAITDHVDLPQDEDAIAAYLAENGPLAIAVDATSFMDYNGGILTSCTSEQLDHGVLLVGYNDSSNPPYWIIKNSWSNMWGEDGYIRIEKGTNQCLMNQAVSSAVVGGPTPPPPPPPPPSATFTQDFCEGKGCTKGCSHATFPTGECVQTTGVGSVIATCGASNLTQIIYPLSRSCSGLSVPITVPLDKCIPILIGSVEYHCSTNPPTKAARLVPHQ

Turning to `Cn1c(=O)n(C)c2cc(CNCCNc3ccnc4cc(Cl)ccc34)ccc21`, the results for the IC50 (in series [1]; on Cruzipain) were 0.4 µM and 145 µM, respectively. Besides, the inhibition at 0.25 h, 100 µM at cathepsin B [2] turned out to be 11.7%; at cathepsin S, 8.4%; on cathepsin B [16] it was 9.9%. In addition, the inhibition came to 87.8% in [3]; 13% in [4]; 71% in [5]; 74.8% in series [6]; 18% in [7]; 64.5% in [8]. Also, the inhibition in series [9] is 67%; in [10] it was 10%; in series [11] it was 75%; in series [12] it was 80%; in series [13], 64.9%; in series [14], 12%. In addition, the values for the inhibition in series [15] and in series [17] were 81.4% and 47.7%, respectively.

With `Cl.Cl.Clc1cc(Br)ccc1-c1ccc(CNCC2CCNCC2)o1`, the IC50 in series [1] came to 0.1 µM; at Cruzipain it was 26 µM. The inhibition at 0.25 h, 100 µM turned out to be 3.2% on cathepsin B [2], 29.8% at cathepsin S and 1.3% against cathepsin B [16]. Also, the inhibition was 90.1% in series [3]; 25% in series [4]; 75% in series [5]; 67.1% in [6]; 15% in series [7]; 96.8% in series [8]. In addition, the inhibition in series [9] is 96%; in [10], 10%; in series [11] it was 78%; in series [12], 84%; in series [13], 29.1%; in series [14] it was 2%. Also, the inhibition was found to be 49.6% in series [15] and 31.3% in series [17].

(Values after ChEMBL document CHEMBL4665666, “Discovery and characterization of trypanocidal cysteine protease inhibitors from the 'malaria box'” (Eur J Med Chem, 2019).)
